Measured values as given in ChEMBL document CHEMBL1157537 (J Med Chem, 2008).
Calls of active or inactive are those of the source. The rule behind the calls is not given here.

Legend:
[1] = biological target: T1, Glucocorticoid receptor (Homo sapiens) (UniProt P04150); assay: Antagonist activity at human glucocorticoid receptor relative to Dexamethasone; format: functional
T1 sequence (whole entry): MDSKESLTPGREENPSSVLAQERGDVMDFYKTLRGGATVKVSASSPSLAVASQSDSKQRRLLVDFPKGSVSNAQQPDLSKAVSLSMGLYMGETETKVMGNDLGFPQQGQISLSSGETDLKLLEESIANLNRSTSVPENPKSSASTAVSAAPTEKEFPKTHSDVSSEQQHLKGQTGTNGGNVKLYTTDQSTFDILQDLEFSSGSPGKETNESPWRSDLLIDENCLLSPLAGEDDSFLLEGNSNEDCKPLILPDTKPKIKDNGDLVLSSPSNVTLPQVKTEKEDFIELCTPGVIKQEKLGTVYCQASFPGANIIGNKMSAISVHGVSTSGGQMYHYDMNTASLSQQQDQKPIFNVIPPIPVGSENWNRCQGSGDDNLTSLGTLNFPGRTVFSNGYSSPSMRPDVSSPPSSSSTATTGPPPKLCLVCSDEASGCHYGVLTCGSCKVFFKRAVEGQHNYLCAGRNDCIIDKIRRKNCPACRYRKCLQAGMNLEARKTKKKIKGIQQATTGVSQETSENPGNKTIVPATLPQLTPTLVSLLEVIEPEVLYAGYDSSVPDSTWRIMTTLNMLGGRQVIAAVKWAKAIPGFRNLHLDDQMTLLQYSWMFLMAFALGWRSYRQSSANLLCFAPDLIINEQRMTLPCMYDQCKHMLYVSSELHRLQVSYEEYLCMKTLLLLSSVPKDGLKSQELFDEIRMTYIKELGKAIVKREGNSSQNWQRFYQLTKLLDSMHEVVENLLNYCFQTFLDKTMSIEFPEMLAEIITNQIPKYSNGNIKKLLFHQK

[2] = biological target: T1, Glucocorticoid receptor (Homo sapiens); assay: Agonist activity at human glucocorticoid receptor relative to Dexamethasone; format: functional
Cynomolgus monkey = assay: Inhibition of ovulation in cynomolgus monkey assessed as reduction of progesterone level after 3 weeks; format: functional, organism-based; conditions: Macaca fascicularis
Oryctolagus cuniculus = assay: Progestational activity in New Zealand white rabbit uterine epithelium at 0.10 mg/kg, po after 3 days by Clauberg-McPhail assay; format: functional, organism-based; parameters: dose 0.1 mg/kg
[3] = biological target: T2, Estrogen receptor (Homo sapiens) (UniProt P03372); assay: Agonist activity at human estrogen receptor alpha relative to 17-beta-estradiol; format: functional
T2 sequence (whole entry): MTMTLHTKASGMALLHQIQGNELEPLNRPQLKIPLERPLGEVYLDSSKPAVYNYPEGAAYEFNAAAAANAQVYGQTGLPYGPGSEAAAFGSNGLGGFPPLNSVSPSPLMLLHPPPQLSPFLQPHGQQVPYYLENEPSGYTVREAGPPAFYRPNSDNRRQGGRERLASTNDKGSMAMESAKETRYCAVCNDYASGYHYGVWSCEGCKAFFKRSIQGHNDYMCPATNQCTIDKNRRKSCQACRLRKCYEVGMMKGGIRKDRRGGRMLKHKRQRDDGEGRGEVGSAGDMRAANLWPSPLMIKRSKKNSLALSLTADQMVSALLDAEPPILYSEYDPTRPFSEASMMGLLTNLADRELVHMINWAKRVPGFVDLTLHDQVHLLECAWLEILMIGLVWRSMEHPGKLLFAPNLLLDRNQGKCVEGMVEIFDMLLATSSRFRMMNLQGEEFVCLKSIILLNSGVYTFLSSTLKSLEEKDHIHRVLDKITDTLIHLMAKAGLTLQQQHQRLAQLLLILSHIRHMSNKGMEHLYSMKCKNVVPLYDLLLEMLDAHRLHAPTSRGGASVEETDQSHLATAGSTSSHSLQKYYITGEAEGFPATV

[4] = biological target: T3, Progesterone receptor (Homo sapiens) (UniProt P06401); assay: Agonist activity at human progesterone receptor relative to progesterone; format: functional
T3 sequence (whole entry): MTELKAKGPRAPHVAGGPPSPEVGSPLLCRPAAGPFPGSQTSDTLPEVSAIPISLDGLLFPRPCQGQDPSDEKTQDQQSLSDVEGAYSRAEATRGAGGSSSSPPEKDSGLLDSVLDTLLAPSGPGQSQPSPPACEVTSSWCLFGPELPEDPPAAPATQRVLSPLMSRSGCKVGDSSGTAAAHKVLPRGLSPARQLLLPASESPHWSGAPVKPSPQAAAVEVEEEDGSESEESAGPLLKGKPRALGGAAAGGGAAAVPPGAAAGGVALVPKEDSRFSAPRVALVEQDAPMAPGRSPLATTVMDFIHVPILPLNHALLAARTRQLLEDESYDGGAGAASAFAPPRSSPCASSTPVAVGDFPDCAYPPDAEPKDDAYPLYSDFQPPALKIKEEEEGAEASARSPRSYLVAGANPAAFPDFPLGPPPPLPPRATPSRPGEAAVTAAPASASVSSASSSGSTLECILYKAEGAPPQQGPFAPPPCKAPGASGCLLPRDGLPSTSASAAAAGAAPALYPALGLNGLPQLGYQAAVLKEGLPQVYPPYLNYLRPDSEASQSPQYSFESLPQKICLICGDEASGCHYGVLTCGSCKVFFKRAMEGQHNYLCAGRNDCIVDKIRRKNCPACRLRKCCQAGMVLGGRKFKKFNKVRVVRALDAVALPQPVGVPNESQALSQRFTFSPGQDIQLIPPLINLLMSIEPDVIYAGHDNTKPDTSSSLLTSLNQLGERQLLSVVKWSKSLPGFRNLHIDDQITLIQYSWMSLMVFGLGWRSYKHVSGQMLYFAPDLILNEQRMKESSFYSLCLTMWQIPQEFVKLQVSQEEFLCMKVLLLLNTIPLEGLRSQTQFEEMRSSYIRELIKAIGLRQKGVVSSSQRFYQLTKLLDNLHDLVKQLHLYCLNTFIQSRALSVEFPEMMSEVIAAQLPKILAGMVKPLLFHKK

Rattus norvegicus [5] = species: Rattus norvegicus; assay: Progestational activity in estrone-treated ovariectomized rat assessed as effect on vaginal epithelial thickness; format: functional, organism-based
Outline: (§1)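 Ovariectomized rats were treated with estrone, alone or combined with test progestin, and compared with vehicle and estrone-only groups. Endpoints were uterine epithelial cell height, vaginal epithelial thickness and mammary alveolar bud proliferation.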

Rattus norvegicus [6] = species: Rattus norvegicus; assay: Progestational activity in estrone-treated ovariectomized rat assessed as effect on uterine epithelial cell height; format: functional, organism-based; outline: as §1
Rattus norvegicus [7] = species: Rattus norvegicus; assay: Progestational activity in estrone-treated ovariectomized rat assessed as inhibition of medroxyprogesterone acetate-induced effect on vaginal epithelial thickness; format: functional, organism-based
Outline: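 Antagonist mode of the estrone-treated ovariectomized rat multi-endpoint model: compound was combined with MPA plus estrone, with vehicle and estrone-only groups. Endpoints were uterine epithelial cell height, vaginal epithelial thickness and mammary alveolar bud proliferation.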

Efficacy [1]: 92%
Efficacy [2]: 6%
Efficacy [3]: 5%
Efficacy [4]: 145%
SMILES: CC1=C[C@@H]([C@@H]2Oc3c(F)cc(F)cc3-c3ccc4c(c32)C(C)=CC(C)(C)N4)CCC1 (stereo in doubt; (-)-5c)
Activity (Cynomolgus monkey): Active
Activity (Oryctolagus cuniculus): Active
Activity (Rattus norvegicus [5]): Active
Activity (Rattus norvegicus [6]): Active
Activity (Rattus norvegicus [7]): inactive
